Laboratory results from ChEMBL document CHEMBL1140914, “Synthesis and in vitro and in vivo evaluation of 18F-labeled positron emission tomography (PET) ligands for imaging the vesicular acetylcholine transporter” (J Med Chem, 2009).

Assays:
Kidney [1] = test: Drug uptake in Sprague-Dawley rat kidney at 25 to 35 uCi, iv after 2 hrs postinjection by […]; assay type: ADME, organism-based; conditions: in vivo
In short: (§1)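 Mature male Sprague-Dawley rats (250–400 g) under 2–3% isoflurane got 25–35 μCi tracer in 100–150 μL saline via tail vein. Groups of at least 4 were euthanized at 5 min, 30 min, 1 h or 2 h. Brain was dissected into regions, and tissues were weighed and gamma counted against an injectate standard. Values are %ID/g, mean ± SD.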

Muscle tissue [2] = test: Drug uptake in Sprague-Dawley rat muscle at 25 to 35 uCi, iv after 1 hr postinjection by […]; assay type: ADME, organism-based; conditions: in vivo; in short: as §1
[3] = Drug uptake in Sprague-Dawley rat fat at 25 to 35 uCi, iv after 1 hr postinjection by […]; assay type: ADME, organism-based, Adipose tissue; conditions: in vivo; in short: as §1
Brain [4] = test: Drug uptake in Sprague-Dawley rat brain at 25 to 35 uCi, iv after 1 hr postinjection by […]; assay type: ADME, organism-based; conditions: in vivo; in short: as §1
Brain [5] = test: Drug uptake in Sprague-Dawley rat brain at 25 to 35 uCi, iv after 5 mins postinjection by […]; assay type: ADME, organism-based; conditions: in vivo; in short: as §1
Heart [6] = test: Drug uptake in Sprague-Dawley rat heart at 25 to 35 uCi, iv after 2 hrs postinjection by […]; assay type: ADME, organism-based; conditions: in vivo; in short: as §1
Muscle tissue [7] = test: Drug uptake in Sprague-Dawley rat muscle at 25 to 35 uCi, iv after 5 mins postinjection by […]; assay type: ADME, organism-based; conditions: in vivo; in short: as §1
Bone [8] = test: Drug uptake in Sprague-Dawley rat bone at 25 to 35 uCi, iv after 30 mins postinjection by […]; assay type: ADME, organism-based, Bone element; conditions: in vivo, 0.5 h; in short: as §1
Heart [9] = test: Drug uptake in Sprague-Dawley rat heart at 25 to 35 uCi, iv after 5 mins postinjection by […]; assay type: ADME, organism-based; conditions: in vivo; in short: as §1
Muscle tissue [10] = test: Drug uptake in Sprague-Dawley rat muscle at 25 to 35 uCi, iv after 30 mins postinjection by […]; assay type: ADME, organism-based; conditions: in vivo, 0.5 h; in short: as §1
Kidney [11] = test: Drug uptake in Sprague-Dawley rat kidney at 25 to 35 uCi, iv after 1 hr postinjection by […]; assay type: ADME, organism-based; conditions: in vivo; in short: as §1
[12] = Drug uptake in Sprague-Dawley rat fat at 25 to 35 uCi, iv after 30 mins postinjection by […]; assay type: ADME, organism-based, Adipose tissue; conditions: in vivo, 0.5 h; in short: as §1
Bone [13] = test: Drug uptake in Sprague-Dawley rat bone at 25 to 35 uCi, iv after 2 hrs postinjection by […]; assay type: ADME, organism-based, Bone element; conditions: in vivo; in short: as §1
Heart [14] = test: Drug uptake in Sprague-Dawley rat heart at 25 to 35 uCi, iv after 1 hr postinjection by […]; assay type: ADME, organism-based; conditions: in vivo; in short: as §1
Bone [15] = test: Drug uptake in Sprague-Dawley rat bone at 25 to 35 uCi, iv after 5 mins postinjection by […]; assay type: ADME, organism-based, Bone element; conditions: in vivo; in short: as §1
Heart [16] = test: Drug uptake in Sprague-Dawley rat heart at 25 to 35 uCi, iv after 30 mins postinjection by […]; assay type: ADME, organism-based; conditions: in vivo, 0.5 h; in short: as §1
Lung [17] = test: Drug uptake in Sprague-Dawley rat lung at 25 to 35 uCi, iv after 2 hrs postinjection by […]; assay type: ADME, organism-based; conditions: in vivo; in short: as §1
Liver [18] = test: Drug uptake in Sprague-Dawley rat liver at 25 to 35 uCi, iv after 30 mins postinjection by […]; assay type: ADME, organism-based; conditions: in vivo, 0.5 h; in short: as §1
Muscle tissue [19] = test: Drug uptake in Sprague-Dawley rat muscle at 25 to 35 uCi, iv after 2 hrs postinjection by […]; assay type: ADME, organism-based; conditions: in vivo; in short: as §1
Brain [20] = test: Drug uptake in Sprague-Dawley rat brain at 25 to 35 uCi, iv after 30 mins postinjection by […]; assay type: ADME, organism-based; conditions: in vivo, 0.5 h; in short: as §1
Liver [21] = test: Drug uptake in Sprague-Dawley rat liver at 25 to 35 uCi, iv after 5 mins postinjection by […]; assay type: ADME, organism-based; conditions: in vivo; in short: as §1
Lung [22] = test: Drug uptake in Sprague-Dawley rat lung at 25 to 35 uCi, iv after 5 mins postinjection by […]; assay type: ADME, organism-based; conditions: in vivo; in short: as §1
Blood [23] = test: Drug uptake in Sprague-Dawley rat blood at 25 to 35 uCi, iv after 1 hr postinjection by […]; assay type: ADME, organism-based; conditions: in vivo; in short: as §1
Kidney [24] = test: Drug uptake in Sprague-Dawley rat kidney at 25 to 35 uCi, iv after 30 mins postinjection by […]; assay type: ADME, organism-based; conditions: in vivo, 0.5 h; in short: as §1
[25] = Drug uptake in Sprague-Dawley rat fat at 25 to 35 uCi, iv after 5 mins postinjection by […]; assay type: ADME, organism-based, Adipose tissue; conditions: in vivo; in short: as §1
Bone [26] = test: Drug uptake in Sprague-Dawley rat bone at 25 to 35 uCi, iv after 1 hr postinjection by […]; assay type: ADME, organism-based, Bone element; conditions: in vivo; in short: as §1
Liver [27] = test: Drug uptake in Sprague-Dawley rat liver at 25 to 35 uCi, iv after 2 hrs postinjection by […]; assay type: ADME, organism-based; conditions: in vivo; in short: as §1
Blood [28] = test: Drug uptake in Sprague-Dawley rat blood at 25 to 35 uCi, iv after 5 mins postinjection by […]; assay type: ADME, organism-based; conditions: in vivo; in short: as §1
[29] = Drug uptake in Sprague-Dawley rat fat at 25 to 35 uCi, iv after 2 hrs postinjection by […]; assay type: ADME, organism-based, Adipose tissue; conditions: in vivo; in short: as §1
Lung [30] = test: Drug uptake in Sprague-Dawley rat lung at 25 to 35 uCi, iv after 1 hr postinjection by […]; assay type: ADME, organism-based; conditions: in vivo; in short: as §1
Lung [31] = test: Drug uptake in Sprague-Dawley rat lung at 25 to 35 uCi, iv after 30 mins postinjection by […]; assay type: ADME, organism-based; conditions: in vivo, 0.5 h; in short: as §1
Blood [32] = test: Drug uptake in Sprague-Dawley rat blood at 25 to 35 uCi, iv after 30 mins postinjection by […]; assay type: ADME, organism-based; conditions: in vivo, 0.5 h; in short: as §1
Kidney [33] = test: Drug uptake in Sprague-Dawley rat kidney at 25 to 35 uCi, iv after 5 mins postinjection by […]; assay type: ADME, organism-based; conditions: in vivo; in short: as §1
Liver [34] = test: Drug uptake in Sprague-Dawley rat liver at 25 to 35 uCi, iv after 1 hr postinjection by […]; assay type: ADME, organism-based; conditions: in vivo; in short: as §1
Brain [35] = test: Drug uptake in Sprague-Dawley rat brain at 25 to 35 uCi, iv after 2 hrs postinjection by […]; assay type: ADME, organism-based; conditions: in vivo; in short: as §1
Hippocampus = test: Drug uptake in Sprague-Dawley rat brain hippocampus at 25 to 35 uCi, iv after 5 mins postinjection by […]; assay type: ADME, organism-based; conditions: in vivo; in short: as §1
Blood [36] = test: Drug uptake in Sprague-Dawley rat blood at 25 to 35 uCi, iv after 2 hrs postinjection by […]; assay type: ADME, organism-based; conditions: in vivo; in short: as §1
Cerebellum = test: Drug uptake in Sprague-Dawley rat brain cerebellum at 25 to 35 uCi, iv after 5 mins postinjection by […]; assay type: ADME, organism-based; conditions: in vivo; in short: as §1
Striatum = test: Drug uptake in Sprague-Dawley rat brain striatum at 25 to 35 uCi, iv after 5 mins postinjection by […]; assay type: ADME, organism-based; conditions: in vivo; in short: as §1
Cortex = test: Drug uptake in Sprague-Dawley rat brain cortex at 25 to 35 uCi, iv after 5 mins postinjection by […]; assay type: ADME, organism-based; conditions: in vivo; in short: as §1

Drug uptake (Kidney [1]) [% ID/g] | Drug uptake (Muscle tissue [2]) [% ID/g] | Drug uptake [3] [% ID/g] | Drug uptake (Brain [4]) [% ID/g] | Drug uptake (Brain [5]) [% ID/g] | Drug uptake (Heart [6]) [% ID/g] | Drug uptake (Muscle tissue [7]) [% ID/g] | Drug uptake (Bone [8]) [% ID/g] | Drug uptake (Heart [9]) [% ID/g] | Drug uptake (Muscle tissue [10]) [% ID/g] | Drug uptake (Kidney [11]) [% ID/g] | Drug uptake [12] [% ID/g] | Drug uptake (Bone [13]) [% ID/g] | Drug uptake (Heart [14]) [% ID/g] | Drug uptake (Bone [15]) [% ID/g] | Drug uptake (Heart [16]) [% ID/g] | Drug uptake (Lung [17]) [% ID/g] | Drug uptake (Liver [18]) [% ID/g] | Drug uptake (Muscle tissue [19]) [% ID/g] | Drug uptake (Brain [20]) [% ID/g] | also measured | SMILES
0.853 | 0.076 | 0.196 | 0.095 | 0.606 | 0.056 | 0.079 | 0.445 | 0.328 | 0.071 | 0.99 | 0.177 | 0.739 | 0.094 | 0.307 | 0.141 | 0.223 | 1.504 | 0.047 | 0.153 | Drug uptake (Liver [21]): 1.939 % ID/g; Drug uptake (Lung [22]): 1.389 % ID/g; Drug uptake (Blood [23]): 0.043 % ID/g; Drug uptake (Kidney [24]): 1.042 % ID/g; Drug uptake [25]: 0.088 % ID/g; Drug uptake (Bone [26]): 0.623 % ID/g; Drug uptake (Liver [27]): 1.188 % ID/g; Drug uptake (Blood [28]): 0.122 % ID/g; Drug uptake [29]: 0.173 % ID/g; Drug uptake (Lung [30]): 0.346 % ID/g; Drug uptake (Lung [31]): 0.553 % ID/g; Drug uptake (Blood [32]): 0.071 % ID/g; Drug uptake (Kidney [33]): 1.644 % ID/g; Drug uptake (Liver [34]): 1.402 % ID/g; Drug uptake (Brain [35]): 0.059 % ID/g | O=C(c1ccc([18F])cc1)C1CCN([C@@H]2Cc3ccccc3C[C@H]2O)CC1 (racemic)
1.339 | 0.056 | 0.241 | 0.124 | 0.823 | 0.047 | 0.091 | 0.157 | 0.321 | 0.08 | 1.298 | 0.207 | 0.138 | 0.066 | 0.334 | 0.109 | 0.199 | 1.769 | 0.035 | 0.226 | Drug uptake (Hippocampus): 0.837 % ID/g; Drug uptake (Blood [36]): 0.02 % ID/g; Drug uptake (Liver [21]): 1.506 % ID/g; Drug uptake (Lung [22]): 1.577 % ID/g; Drug uptake (Blood [23]): 0.029 % ID/g; Drug uptake (Cerebellum): 0.743 % ID/g; Drug uptake (Kidney [24]): 1.896 % ID/g; Drug uptake [25]: 0.132 % ID/g; Drug uptake (Bone [26]): 0.148 % ID/g; Drug uptake (Liver [27]): 1.791 % ID/g; Drug uptake (Blood [28]): 0.073 % ID/g; Drug uptake [29]: 0.249 % ID/g; Drug uptake (Lung [30]): 0.327 % ID/g; Drug uptake (Lung [31]): 0.481 % ID/g; Drug uptake (Blood [32]): 0.037 % ID/g; Drug uptake (Striatum): 0.911 % ID/g; Drug uptake (Kidney [33]): 2.018 % ID/g; Drug uptake (Cortex): 0.911 % ID/g; Drug uptake (Liver [34]): 2.214 % ID/g; Drug uptake (Brain [35]): 0.095 % ID/g | O=C(c1ccc([18F])cc1)C1CCN([C@@H]2Cc3ccccc3C[C@H]2O)CC1 (stereo in doubt; (-))
0.194 | 0.034 | 0.154 | 0.041 | 0.35 | 0.031 | 0.047 | 0.277 | 0.194 | 0.051 | 0.291 | 0.108 | 0.532 | 0.051 | 0.187 | 0.094 | 0.112 | 1.239 | 0.022 | 0.071 | Drug uptake (Blood [36]): 0.027 % ID/g; Drug uptake (Liver [21]): 1.849 % ID/g; Drug uptake (Lung [22]): 0.904 % ID/g; Drug uptake (Blood [23]): 0.048 % ID/g; Drug uptake (Kidney [24]): 0.416 % ID/g; Drug uptake [25]: 0.052 % ID/g; Drug uptake (Bone [26]): 0.399 % ID/g; Drug uptake (Liver [27]): 0.692 % ID/g; Drug uptake (Blood [28]): 0.136 % ID/g; Drug uptake [29]: 0.15 % ID/g; Drug uptake (Lung [30]): 0.188 % ID/g; Drug uptake (Lung [31]): 0.332 % ID/g; Drug uptake (Blood [32]): 0.087 % ID/g; Drug uptake (Kidney [33]): 0.791 % ID/g; Drug uptake (Liver [34]): 0.814 % ID/g; Drug uptake (Brain [35]): 0.022 % ID/g | O=C(c1ccc([18F])cc1)C1CCN([C@@H]2Cc3ccccc3C[C@H]2O)CC1 (stereo in doubt; (+))
